According to ChEMBL document CHEMBL4680130, “Substituted 4-phenylthiazoles: Development of potent and selective A, A and dual A/A adenosine receptor antagonists” (Eur J Med Chem, 2020):
Each block holds one compound with its values, some of them ahead of it.

Legend:
Adenosine receptor A1 [1] = target: T1, Adenosine receptor A1 (Homo sapiens, UniProt P30542); assay: Displacement of [3H]CCPA from human adenosine receptor A1 expressed in CHO cell membranes incubated for 90 mins by radioligand competition assay; set-up: species or system Cell membrane
T1 sequence (P30542 whole entry): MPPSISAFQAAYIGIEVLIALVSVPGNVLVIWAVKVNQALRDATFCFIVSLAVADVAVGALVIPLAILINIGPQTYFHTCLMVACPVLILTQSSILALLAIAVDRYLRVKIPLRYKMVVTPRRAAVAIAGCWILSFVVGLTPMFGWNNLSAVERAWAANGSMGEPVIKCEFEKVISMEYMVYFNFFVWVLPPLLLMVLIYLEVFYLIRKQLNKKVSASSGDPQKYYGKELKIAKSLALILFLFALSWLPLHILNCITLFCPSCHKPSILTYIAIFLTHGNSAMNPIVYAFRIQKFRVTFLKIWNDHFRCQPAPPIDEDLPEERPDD

Adenosine receptor A1 [2] = target: T2, Adenosine receptor A1 (Rattus norvegicus, UniProt P25099); assay: Displacement of [3H]CCPA from adenosine receptor A1 in rat brain cortex membranes incubated for 90 mins by radioligand competition assay; assay type: cell membranes, Cell membrane
T2 sequence (P25099 whole entry): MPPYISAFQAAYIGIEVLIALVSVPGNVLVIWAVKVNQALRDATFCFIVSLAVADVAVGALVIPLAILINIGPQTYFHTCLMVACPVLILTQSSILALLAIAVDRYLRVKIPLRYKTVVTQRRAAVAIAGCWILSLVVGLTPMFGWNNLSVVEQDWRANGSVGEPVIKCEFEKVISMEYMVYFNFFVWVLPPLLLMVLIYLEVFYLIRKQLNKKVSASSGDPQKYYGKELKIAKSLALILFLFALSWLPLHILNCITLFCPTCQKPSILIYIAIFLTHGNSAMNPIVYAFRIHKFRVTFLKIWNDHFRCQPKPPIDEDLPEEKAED

Adenosine receptor A2a [3] = target: T3, Adenosine receptor A2a (Homo sapiens, UniProt P29274); assay: Displacement of [3H]MSX2 from human adenosine receptor A2A expressed in HEK293 cell membranes incubated for 30 mins by radioligand competition assay; set-up: species or system Cell membrane
T3 sequence (P29274 whole entry): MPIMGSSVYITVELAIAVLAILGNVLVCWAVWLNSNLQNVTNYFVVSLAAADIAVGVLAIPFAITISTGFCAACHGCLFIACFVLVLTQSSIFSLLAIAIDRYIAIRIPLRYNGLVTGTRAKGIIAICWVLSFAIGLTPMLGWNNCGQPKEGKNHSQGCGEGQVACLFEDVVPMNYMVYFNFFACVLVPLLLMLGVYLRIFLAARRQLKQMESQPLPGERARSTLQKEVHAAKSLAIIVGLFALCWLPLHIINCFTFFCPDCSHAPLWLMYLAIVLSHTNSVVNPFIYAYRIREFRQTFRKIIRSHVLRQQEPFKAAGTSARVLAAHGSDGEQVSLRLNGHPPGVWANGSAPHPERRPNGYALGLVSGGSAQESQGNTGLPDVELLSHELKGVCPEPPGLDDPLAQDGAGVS

Adenosine receptor A2a [4] = target: Adenosine receptor A2a (Rattus norvegicus, UniProt P30543); assay: Displacement of [3H]MSX2 from adenosine receptor A2A in rat brain striatum membranes incubated for 30 mins by radioligand competition assay; assay type: cell membranes, Cell membrane
Adenosine receptor A2a (Rattus norvegicus, UniProt P30543), sequence (P30543 whole entry): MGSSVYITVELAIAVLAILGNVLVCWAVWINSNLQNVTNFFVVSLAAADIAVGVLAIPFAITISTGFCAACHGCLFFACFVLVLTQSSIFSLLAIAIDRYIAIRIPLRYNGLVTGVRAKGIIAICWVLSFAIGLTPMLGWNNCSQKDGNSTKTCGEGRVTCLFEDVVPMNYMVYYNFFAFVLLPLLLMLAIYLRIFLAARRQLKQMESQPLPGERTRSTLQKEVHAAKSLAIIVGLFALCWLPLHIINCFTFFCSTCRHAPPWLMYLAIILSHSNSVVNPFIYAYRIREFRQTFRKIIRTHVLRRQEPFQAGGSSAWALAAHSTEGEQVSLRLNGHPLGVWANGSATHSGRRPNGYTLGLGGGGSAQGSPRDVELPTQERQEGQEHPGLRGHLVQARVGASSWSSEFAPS

Adenosine receptor A2b = target: T4, Adenosine receptor A2b (Homo sapiens, UniProt P29275); assay: Displacement of [3H]PSB-603 from human adenosine receptor A2B expressed in CHO cell membranes incubated for 75 mins by radioligand competition assay; set-up: species or system Cell membrane
T4 sequence (P29275 whole entry): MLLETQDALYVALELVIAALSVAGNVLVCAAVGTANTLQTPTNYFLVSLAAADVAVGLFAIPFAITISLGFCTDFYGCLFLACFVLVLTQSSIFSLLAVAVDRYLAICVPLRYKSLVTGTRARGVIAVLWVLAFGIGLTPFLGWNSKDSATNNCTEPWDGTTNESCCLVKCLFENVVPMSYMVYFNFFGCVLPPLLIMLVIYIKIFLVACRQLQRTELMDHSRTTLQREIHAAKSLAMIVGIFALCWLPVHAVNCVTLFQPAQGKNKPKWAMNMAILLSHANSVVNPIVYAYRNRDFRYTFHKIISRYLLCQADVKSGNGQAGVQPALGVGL

Adenosine receptor A3 [5] = target: T5, Adenosine receptor A3 (Homo sapiens, UniProt P0DMS8); assay: Displacement of [3H]PSB-11 from human adenosine receptor A3 expressed in CHO cell membranes incubated for 60 mins by radioligand competition assay; set-up: species or system Cell membrane
T5 sequence (P0DMS8 whole entry): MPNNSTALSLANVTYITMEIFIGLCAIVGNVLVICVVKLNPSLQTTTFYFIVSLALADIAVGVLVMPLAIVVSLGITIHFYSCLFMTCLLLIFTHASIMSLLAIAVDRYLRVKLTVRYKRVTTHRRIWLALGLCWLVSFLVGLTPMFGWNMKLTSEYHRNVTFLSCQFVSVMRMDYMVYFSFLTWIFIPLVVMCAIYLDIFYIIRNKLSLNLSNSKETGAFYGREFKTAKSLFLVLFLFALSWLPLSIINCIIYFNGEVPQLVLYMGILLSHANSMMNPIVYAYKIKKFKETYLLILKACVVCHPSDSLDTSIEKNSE

Adenosine receptor A3 [6] = target: T6, Adenosine receptor A3 (Rattus norvegicus, UniProt P28647); assay: Displacement of [3H]NECA from rat adenosine receptor A3 expressed in CHO cell membranes incubated for 60 mins by radioligand competition assay; set-up: species or system Cell membrane
T6 sequence (P28647 whole entry): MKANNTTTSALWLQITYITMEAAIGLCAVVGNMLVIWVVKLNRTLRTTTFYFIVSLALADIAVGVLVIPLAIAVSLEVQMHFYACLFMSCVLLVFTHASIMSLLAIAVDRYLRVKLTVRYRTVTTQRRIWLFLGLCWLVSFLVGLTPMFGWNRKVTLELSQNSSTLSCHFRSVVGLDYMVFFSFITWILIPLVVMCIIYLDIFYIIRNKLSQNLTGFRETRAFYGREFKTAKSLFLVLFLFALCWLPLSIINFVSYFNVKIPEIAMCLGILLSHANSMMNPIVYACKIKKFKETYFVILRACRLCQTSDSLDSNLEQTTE

Adenosine receptor A2a [7] = target: T3, Adenosine receptor A2a; assay: Displacement of [3H]MSX2 from human adenosine receptor A2A expressed in HEK293 cell membranes at 0.1 uM incubated for 30 mins by radioligand competition assay relative to control; conditions: Cell membrane, in the assay text read “at 1 uM” for “at 0.1 uM”
How it was run: (§1)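 A2A binding, [3H]MSX-2 1.0 nM. Membranes: rat brain striatum, or HEK293 cells expressing human A2A. Adenosine deaminase preincubation 20 min, then 30 min at rt in 50 mM Tris-HCl pH 7.4 with 2.5% DMSO. Nonspecific binding defined by 50 µM NECA. GF/B filtration, scintillation counting. Single-concentration percent inhibition, ≥3 experiments in duplicate or triplicate.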

[8] = target: T7, Adenosine receptor A1 (Rattus norvegicus) (UniProt P25099); assay: Displacement of [3H]CCPA from adenosine receptor A1 in rat brain cortex membranes at 0.1 uM incubated for 90 mins by radioligand competition assay; conditions: Cell membrane
T7 sequence (whole entry): T2 sequence (P25099 whole entry)
How it was run: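 A1 competition binding with [3H]CCPA, 0.5 nM. Membranes: CHO cells expressing human A1, or rat brain cortex. Membranes preincubated 20 min with adenosine deaminase (2 U/mL per mg protein). Incubation 90 min at rt in 50 mM Tris-HCl pH 7.4 with 2.5% final DMSO. Nonspecific binding defined by 10 µM 2-chloroadenosine. GF/B filtration, scintillation counting.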

[9] = target: Adenosine receptor A2a (Rattus norvegicus) (UniProt P30543); assay: Displacement of [3H]MSX2 from adenosine receptor A2A in rat brain striatum membranes at 0.1 uM incubated for 30 mins by radioligand competition assay relative to control; conditions: Cell membrane; how it was run: as §1
Adenosine receptor A2a (Rattus norvegicus), sequence (P30543 whole entry): as the sequence (P30543 whole entry) above

[10] = target: T8, Adenosine receptor A2b (Homo sapiens) (UniProt P29275); assay: Displacement of [3H]PSB-603 from human adenosine receptor A2B expressed in CHO cell membranes at 0.1 uM incubated for 75 mins by radioligand competition assay relative to control; conditions: Cell membrane
T8 sequence (whole entry): T4 sequence (P29275 whole entry)
How it was run: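 CHO membranes expressing human or rat A2B, [3H]PSB-603 0.3 nM. Nonspecific binding defined by 10 µM DPCPX. Preincubated 20 min with adenosine deaminase, then 75 min at rt in Tris-HCl pH 7.4 with 2.5% DMSO. Filters washed with ice-cold 50 mM Tris-HCl containing 0.1% BSA; scintillation counting.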

[11] = target: T9, Adenosine receptor A3 (Homo sapiens) (UniProt P0DMS8); assay: Displacement of [3H]PSB-11 from human adenosine receptor A3 expressed in CHO cell membranes at 0.1 uM incubated for 60 mins by radioligand competition assay; conditions: Cell membrane, dose 1 µM, in the assay text read “1 uM” for “0.1 uM”
T9 sequence (whole entry): T5 sequence (P0DMS8 whole entry)
How it was run: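 CHO membranes expressing human A3, [3H]PSB-11 0.5 nM. Nonspecific binding defined by 100 µM R-PIA. Adenosine deaminase preincubation 20 min, then 60 min at rt in 50 mM Tris-HCl pH 7.4 with 2.5% DMSO. Filtered on GF/B, scintillation counted.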

SMILES: Cc1ccc(-n2c(-c3sc(NC(=O)c4ccco4)nc3-c3ccccc3)nc3ccccc3c2=O)cc1
Ki (Adenosine receptor A1 [1]): > 1 µM
Ki (Adenosine receptor A1 [2]): > 1 µM
Ki (Adenosine receptor A2a [3]): > 1 µM
Ki (Adenosine receptor A2a [4]): > 1 µM
Ki (Adenosine receptor A2b): > 0.1 µM
Ki (Adenosine receptor A3 [5]): 0.0254 µM
Ki (Adenosine receptor A3 [6]): 1.84 µM
inhibition (Adenosine receptor A2a [7]): 1%
inhibition [8]: 25%
inhibition [9]: 6%

SMILES: Cn1c(=O)c2[nH]cnc2n(C)c1=O [THEOPHYLLINE]
Ki (Adenosine receptor A3 [6]): > 100 µM

SMILES: COc1ccc(C(=O)Nc2nc(-c3ccccc3)c(-c3nc4ccccc4c(=O)n3-c3ccc(OC)cc3)s2)cc1
Ki (Adenosine receptor A1 [1]): > 1 µM
Ki (Adenosine receptor A1 [2]): > 1 µM
Ki (Adenosine receptor A2a [3]): > 1 µM
Ki (Adenosine receptor A2a [4]): > 1 µM
Ki (Adenosine receptor A2b): > 0.1 µM
Ki (Adenosine receptor A3 [5]): 0.00463 µM
Ki (Adenosine receptor A3 [6]): > 10 µM
inhibition (Adenosine receptor A2a [7]): 10%
inhibition [8]: 17%
inhibition [9]: 1%

SMILES: O=C(Nc1nc(-c2ccccc2)c(-c2ccccn2)s1)c1ccccc1
Ki (Adenosine receptor A1 [1]): 0.0908 µM
Ki (Adenosine receptor A1 [2]): 0.00347 µM
Ki (Adenosine receptor A2a [3]): 0.0836 µM
Ki (Adenosine receptor A2a [4]): 0.391 µM
Ki (Adenosine receptor A2b): > 0.1 µM
Ki (Adenosine receptor A3 [5]): > 1 µM

SMILES: CC[C@@H]1CN2C(=O)N(C)c3nc(-c4cc(Cl)cc(Cl)c4Cl)[nH]c3C2=N1
Ki (Adenosine receptor A1 [1]): 1.7 µM
Ki (Adenosine receptor A1 [2]): 0.805 µM
Ki (Adenosine receptor A2a [3]): 2.7 µM
Ki (Adenosine receptor A2a [4]): 6.04 µM
Ki (Adenosine receptor A2b): 30 µM

Continued, values first:

Ki (Adenosine receptor A1 [1]): > 1 µM
Ki (Adenosine receptor A1 [2]): > 1 µM
Ki (Adenosine receptor A2a [3]): > 1 µM
Ki (Adenosine receptor A2a [4]): > 1 µM
Ki (Adenosine receptor A2b): > 0.1 µM
Ki (Adenosine receptor A3 [5]): 0.00645 µM
Ki (Adenosine receptor A3 [6]): 0.973 µM
inhibition (Adenosine receptor A2a [7]): 11%
inhibition [10]: 30%
inhibition [8]: 25%
SMILES: COc1ccc(-n2c(-c3sc(NC(=O)c4ccco4)nc3-c3ccccc3)nc3ccccc3c2=O)cc1

Ki (Adenosine receptor A1 [1]): > 10 µM
Ki (Adenosine receptor A2a [3]): 3.66 µM
Ki (Adenosine receptor A2b): > 10 µM
SMILES: CCCOC(=O)c1c(-c2ccccc2)nc(CC)c(C(=O)SCC)c1CCC

Ki (Adenosine receptor A1 [1]): 0.0136 µM
Ki (Adenosine receptor A1 [2]): 0.00177 µM
Ki (Adenosine receptor A2a [3]): > 1 µM
Ki (Adenosine receptor A2a [4]): > 1 µM
Ki (Adenosine receptor A2b): > 0.1 µM
Ki (Adenosine receptor A3 [5]): > 1 µM
inhibition [11]: 37%
inhibition [9]: 16%
SMILES: COc1ccc(C(=O)Nc2nc(-c3ccccc3)c(C(=O)c3ccc(OC)cc3)s2)cc1

Ki (Adenosine receptor A1 [1]): > 1 µM
Ki (Adenosine receptor A1 [2]): > 1 µM
Ki (Adenosine receptor A2a [3]): > 1 µM
Ki (Adenosine receptor A2a [4]): > 1 µM
Ki (Adenosine receptor A2b): > 0.1 µM
Ki (Adenosine receptor A3 [5]): 0.111 µM
inhibition ([8]; filed as antagonist): 1%
inhibition [9]: 3%
SMILES: O=C(Nc1nc(-c2ccccc2)c(-c2nc3ccccc3c(=O)n2-c2ccccc2)s1)c1ccccc1
